Experimental data: PMC4238591 (Analytical Chemistry, 2014)
“And” between values parts separate entries of the source, which are not always exact repeats. Identical values can stand only once. Like-named read-outs stand apart in the source and are kept apart here.

Experiments:
[1] = format: binding, Ovine
[2] = SHG isotherm of nonspecific binding of CTB to pure DOPC bilayer; details: entire CTB concentration range examined (0.22 to 13 nM)
[3] = SPR, 120–240 nM CTB, cited from earlier work
[4] = fluorescence; 1 mol % GM1; Hill–Waud model; cited from earlier work
[5] = SHCS of PnA binding to 5 mol % GM1-doped DOPC lipid bilayer; set-up: species or system Ovine; details: for equilibrium binding affinity Ka: eq 2
[6] = cited from earlier work
[7] = SHCS of nonspecific binding of PnA to pure DOPC bilayer; details: 0.43, 3 and 12 μM PnA, pure DOPC bilayer without GM1
How it was run: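 Data were recorded after steady-state equilibrium on each laser pulse (20 Hz, 50 ms step). For each protein concentration, 20 sets of 5000 points each (1.4 h) were taken. Each set's FFT was multiplied by its complex conjugate, the sets were averaged, and the result was inverse-transformed to give the autocorrelation. Time-zero points were normalized to matching specific-binding data (5 mol % GM1 in DOPC).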

[8] = tested on: N-acetylgalactose receptors on Chinese hamster ovarian (CHO) cells; details: lectin iodination, PnA 10–60 μM, at least 1 h incubation; cited from earlier work
[9] = [PnA] 0.43 μM, 5 mol % GM1, SHCS
[10] = [PnA] 3.0 μM, 5 mol % GM1, SHCS
[11] = [PnA] 12.2 μM, 5 mol % GM1, SHCS

## CTB
[1]
  koff: 3.6 ± 0.5 ×10^–5 s^–1 and 3.2 ± 0.4 ×10^–5 s^–1 and 2.5 ± 0.2 ×10^–5 s^–1
[2]
  nonspecific binding: negligible nonspecific binding
[3]; 5 mol % GM1-doped lipid bilayer
  kon: 1.27 × 10^6 M^–1·s^–1
[3]; steady-state equilibrium
  Kd: 0.00461 nM
[4]
  Ka: (3.2 ± 0.7) × 10^9 M ^–1
  Kd: 0.31 nM
  n (Hill coefficient): 1.9

B1: PnA: Peanut (Arachis hypogaea) agglutinin, tetrameric lectin that binds specifically to terminal D-galactosyl groups; from Sigma-Aldrich (protein, UniProt P02872 24-273, looked up)
Galactose-binding lectin: AETVSFNFNSFSEGNPAINFQGDVTVLSNGNIQLTNLNKVNSVGRVLYAMPVRIWSSATGNVASFLTSFSFEMKDIKDYDPADGIIFFIAPEDTQIPAGSIGGGTLGVSDTKGAGHFVGVEFDTYSNSEYNDPPTDHVGIDVNSVDSVKTVPWNSVSGAVVKVTVIYDSSTKTLSVAVTNDNGDITTIAQVVDLKAKLPERVKFGFSASGSLGGRQIHLIRSWSFTSTLITTTRRSIDNNEKKIMNMASA
[5]; 0.43 μM PnA, 5 mol % GM1, SHCS
  adsorption rate: (3.7 ± 0.3) × 10^6 M^–1·s^–1
  desorption rate: (1.0 ± 0.2) × 10^–3 s^–1
[5]; 0.43 μM PnA, SHCS
  equilibrium binding affinity Ka: (3.7 ± 0.8) × 10^9 M^–1
[5]; 3 μM PnA, 5 mol % GM1, SHCS
  adsorption rate: (3.9 ± 0.3) × 10^5 M^–1·s^–1
  desorption rate: (2.2 ± 0.2) × 10^–3 s^–1
[5]; 3 μM PnA, SHCS
  equilibrium binding affinity Ka: (1.7 ± 0.2) × 10^8 M^–1
[5]; 12 μM PnA, 5 mol % GM1, SHCS
  adsorption rate: (1.1 ± 0.1) × 10^5 M^–1·s^–1
  desorption rate: (2.7 ± 0.2) × 10^–3 s^–1
[5]; 12 μM PnA, SHCS
  equilibrium binding affinity Ka: (4.1 ± 0.5) × 10^7 M^–1
[5]; 60 μM PnA, 5 mol % GM1, SHCS
  Ka: (8.4 ± 1.4) × 10^6 M^–1
  adsorption rate: (3.1 ± 0.3) × 10^4 M^–1·s^–1
  desorption rate: (3.7 ± 0.5) × 10^–3 s^–1
[5]; [9]
  koff: 1.0 ± 0.2 ×10^–3 s^–1
  kon: 37 ± 3 ×10^5 M^–1·s^–1
[5]; [PnA] 0.43 μM, calculated by eq 2
  Ka: 37 ± 8 ×10^8 M^–1
[5]; [10]
  koff: 2.2 ± 0.2 ×10^–3 s^–1
  kon: 3.9 ± 0.3 ×10^5 M^–1·s^–1
[5]; [PnA] 3.0 μM, calculated by eq 2
  Ka: 1.7 ± 0.2 ×10^8 M^–1
[5]; [11]
  koff: 2.7 ± 0.2 ×10^–3 s^–1
  kon: 1.1 ± 0.1 ×10^5 M^–1·s^–1
[5]; [PnA] 12.2 μM, calculated by eq 2
  Ka: 0.41 ± 0.05 ×10^8 M^–1
[6]
  pI: ~6
[7]
  nonspecific binding: negligible nonspecific binding
[8]
  Ka: (4.5 ± 1) × 10^6 M^–1
